For data set [1], the system named is Bacillus subtilis ATCC 6633. Kind of data set: MIC determination, broth dilution in 96-well plates. The settings on record: LB medium, 28–37 °C, 16–48 h, OD600 read-out, max conc ~10 μg/mL. It counts as cell-based. In short, it runs like this: (§1)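 Starter cultures were grown 16 h at 37 °C and 250 rpm, then diluted in medium to OD600 ~0.1. Test compound was serially diluted in DMSO, with DMSO alone as the negative control. Positive controls were kanamycin for the bacteria and amphotericin B for the yeast. Plates were shaken at 160 rpm during incubation. OD600 was normalized to vehicle wells, and the lowest inhibitory concentration was taken as the MIC.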
For orientation: Broth dilution looks for growth in wells or tubes with falling amounts of substance.

Data set [2] relates to Salmonella enterica ATCC 10708. The data set is described as above. The class given is cell-based. The settings on record: nutrient broth, 28–37 °C, 16–48 h, OD600 read-out, max conc ~10 μg/mL. The essentials: as §1
Data set [3] deals with Escherichia coli ATCC 12435. The description is as above. Particulars: LB medium, 28–37 °C, 16–48 h, OD600 read-out, max conc ~10 μg/mL. The class given is cell-based. In short, it runs like this:
as §1

The subject of data set [4] is Saccharomyces cerevisiae ATCC 204508. The description is as above. The class given is cell-based. The settings on record: YAPD medium, 28–37 °C, 16–48 h, OD600 read-out, max conc ~10 μg/mL. The essentials:
as §1

Data set [5] can be described thus: Stability under acidic conditions. It counts as physicochemical. Particulars: observed during HPLC purification with TFA; UV/Vis monitoring.
The subject of a further data set is Gram-positive strains. Kind of data set: Antibacterial activity, comparisons across the tested strains. The class given is cell-based. Particulars: from MIC of Table 3.
Data set [6] relates to two human cancer cell lines. Nature of the data set: Cytotoxicity, comparison across PC3 and A549. The class given is cell-based. The settings on record: PC3 and A549, 48 h.
Data set [7] relates to S. aureus and B. subtilis. The settings on record: cited from earlier work.

Data on four substances can be found in publication PMC5217177 (Journal of natural products, 2016).

“Also recorded” adds a separate entry of the source. Some results are limits rather than exact numbers.

As to actinomycin Y6 [Compound 1], in data set [1], the “MIC, B. subtilis” value came out at 0.59 µg/mL. Besides, in data set [2], the “MIC, S. enterica” value was over 9.46 µg/mL. Further, the “MIC, E. coli” value in data set [3] is over 9.46 µg/mL. Moreover, in data set [4], the “MIC, S. cerevisae” value came out at 9.46 µg/mL. Also, in data set [5], the “stability under acidic conditions” value is “not stable under acidic conditions; also recorded: unstable under acidic condition”. In addition, the “fold more potent than actinomycin Y3 (antibacterial)” value in the data set with Gram-positive strains was at least 9 fold. Further, the “fold change in EC50 compared to actinomycin D (less potent)” value in data set [6] is 278–355 fold.

As for actinomycin Y4, the “MIC, B. subtilis” value in data set [1] was over 9.32 µg/mL. Further, in data set [2], the “MIC, S. enterica” value is over 9.32 µg/mL. Besides, the “MIC, E. coli” value in data set [3] is over 9.32 µg/mL. For the same substance, in data set [4], the “MIC, S. cerevisae” value is over 9.32 µg/mL.

For actinomycin Y3, the “MIC, B. subtilis” value in data set [1] was over 9.33 µg/mL. Also, in data set [2], the “MIC, S. enterica” value was over 9.33 µg/mL. Also, in data set [3], the “MIC, E. coli” value was over 9.33 µg/mL. For the same substance, in data set [4], the “MIC, S. cerevisae” value is over 9.33 µg/mL.

Consider actinomycin Y5, for which the “antibacterial activity based on zones of inhibition” value in data set [7] is “modest antibacterial activity”.
